Columns and labels:
[1] = molecular target: T1, Serine/threonine-protein kinase Nek9 (Homo sapiens) (UniProt Q8TD19); experiment: Inhibition of NEK9 Lys2 labeling site in human Huh-7 cell lysate at 1 uM by KiNativ Profiling analysis relative to control; assay type: subcellular
T1 sequence (whole entry): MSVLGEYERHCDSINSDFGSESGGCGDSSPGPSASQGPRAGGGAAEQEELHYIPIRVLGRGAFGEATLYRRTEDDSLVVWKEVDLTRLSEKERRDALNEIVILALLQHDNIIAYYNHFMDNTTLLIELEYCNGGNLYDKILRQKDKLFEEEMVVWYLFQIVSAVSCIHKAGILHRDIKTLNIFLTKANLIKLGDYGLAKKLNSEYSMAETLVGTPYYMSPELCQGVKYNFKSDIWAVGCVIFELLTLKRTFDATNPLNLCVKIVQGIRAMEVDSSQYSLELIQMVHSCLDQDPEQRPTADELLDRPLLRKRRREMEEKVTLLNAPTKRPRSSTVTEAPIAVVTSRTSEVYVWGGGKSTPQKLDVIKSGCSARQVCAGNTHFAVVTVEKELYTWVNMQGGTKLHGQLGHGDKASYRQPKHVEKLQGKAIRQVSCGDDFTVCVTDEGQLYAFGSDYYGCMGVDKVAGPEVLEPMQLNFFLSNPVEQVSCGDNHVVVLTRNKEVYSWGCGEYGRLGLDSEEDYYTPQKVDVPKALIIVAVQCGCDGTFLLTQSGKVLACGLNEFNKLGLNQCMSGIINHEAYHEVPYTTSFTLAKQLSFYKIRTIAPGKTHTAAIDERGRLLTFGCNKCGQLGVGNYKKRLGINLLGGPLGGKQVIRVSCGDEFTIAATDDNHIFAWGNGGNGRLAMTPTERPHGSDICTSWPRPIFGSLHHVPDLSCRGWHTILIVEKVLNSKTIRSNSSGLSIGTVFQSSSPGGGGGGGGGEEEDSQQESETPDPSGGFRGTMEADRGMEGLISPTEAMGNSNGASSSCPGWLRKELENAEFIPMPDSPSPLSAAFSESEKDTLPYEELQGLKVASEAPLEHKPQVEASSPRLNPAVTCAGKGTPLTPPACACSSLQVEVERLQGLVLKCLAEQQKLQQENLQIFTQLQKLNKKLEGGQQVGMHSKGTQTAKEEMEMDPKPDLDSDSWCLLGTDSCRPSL

[2] = molecular target: Casein kinase I isoform gamma-3 (Homo sapiens) (UniProt Q9Y6M4); experiment: Inhibition of CSNK1G3 (unknown origin) at 1 uM by Ambit Kinomescan binding assay relative to control
Sequence of Casein kinase I isoform gamma-3 (Homo sapiens) (Q9Y6M4 whole entry, looked up, canonical isoform): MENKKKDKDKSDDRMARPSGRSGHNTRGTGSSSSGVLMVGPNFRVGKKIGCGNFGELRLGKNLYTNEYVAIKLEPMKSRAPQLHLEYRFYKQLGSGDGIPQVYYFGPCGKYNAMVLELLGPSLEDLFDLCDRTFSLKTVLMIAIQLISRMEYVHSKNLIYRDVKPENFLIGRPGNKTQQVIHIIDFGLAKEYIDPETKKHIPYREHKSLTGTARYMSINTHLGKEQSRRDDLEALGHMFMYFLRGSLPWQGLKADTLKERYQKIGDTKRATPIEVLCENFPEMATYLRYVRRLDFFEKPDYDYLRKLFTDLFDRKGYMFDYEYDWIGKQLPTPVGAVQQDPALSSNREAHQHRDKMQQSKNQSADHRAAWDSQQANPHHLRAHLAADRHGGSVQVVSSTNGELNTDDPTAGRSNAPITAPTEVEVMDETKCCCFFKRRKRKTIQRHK

[3] = molecular target: T2, Dual specificity mitogen-activated protein kinase kinase 3 (Homo sapiens) (UniProt P46734); experiment: Inhibition of MAP2K3 Lys2 labeling site in human A-375 cells at 0.5 uM by KiNativ Profiling analysis relative to control; assay type: cell-based
T2 sequence (whole entry): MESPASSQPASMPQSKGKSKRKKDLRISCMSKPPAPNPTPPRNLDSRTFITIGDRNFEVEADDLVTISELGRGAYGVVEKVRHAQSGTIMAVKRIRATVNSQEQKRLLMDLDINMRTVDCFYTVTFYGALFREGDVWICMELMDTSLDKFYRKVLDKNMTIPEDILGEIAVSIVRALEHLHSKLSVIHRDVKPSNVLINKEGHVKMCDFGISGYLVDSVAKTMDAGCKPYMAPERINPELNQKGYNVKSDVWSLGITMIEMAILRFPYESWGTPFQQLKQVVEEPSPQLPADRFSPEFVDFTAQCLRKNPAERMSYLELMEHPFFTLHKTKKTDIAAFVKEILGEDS

[4] = molecular target: Ribosomal protein S6 kinase alpha-2 (Homo sapiens) (UniProt Q15349); experiment: Inhibition of C-terminal RSK3 kinase domain 2 (unknown origin) at 1 uM by Ambit Kinomescan binding assay relative to control
Sequence of Ribosomal protein S6 kinase alpha-2 (Homo sapiens) (Q15349 whole entry, the tested form may be a part): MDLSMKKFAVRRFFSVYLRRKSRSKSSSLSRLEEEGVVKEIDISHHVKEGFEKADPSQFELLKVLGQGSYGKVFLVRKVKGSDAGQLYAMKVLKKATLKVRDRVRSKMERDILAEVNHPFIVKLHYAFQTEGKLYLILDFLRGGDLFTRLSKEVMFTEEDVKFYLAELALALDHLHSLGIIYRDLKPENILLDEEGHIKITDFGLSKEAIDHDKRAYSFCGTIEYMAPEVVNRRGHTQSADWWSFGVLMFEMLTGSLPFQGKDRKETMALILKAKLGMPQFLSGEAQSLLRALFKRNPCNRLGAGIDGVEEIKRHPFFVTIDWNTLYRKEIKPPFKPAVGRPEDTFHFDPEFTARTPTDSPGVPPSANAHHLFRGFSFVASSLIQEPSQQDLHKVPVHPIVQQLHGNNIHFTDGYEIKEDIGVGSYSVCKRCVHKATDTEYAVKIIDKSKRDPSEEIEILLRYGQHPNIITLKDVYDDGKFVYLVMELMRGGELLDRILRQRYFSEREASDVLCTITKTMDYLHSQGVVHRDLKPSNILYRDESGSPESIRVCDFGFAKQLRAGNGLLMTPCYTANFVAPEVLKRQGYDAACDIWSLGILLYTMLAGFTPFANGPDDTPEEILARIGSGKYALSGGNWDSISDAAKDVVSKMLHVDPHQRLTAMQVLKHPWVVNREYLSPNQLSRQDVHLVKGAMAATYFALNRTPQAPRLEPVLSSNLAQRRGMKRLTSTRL
Outline: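 In vitro ATP-site competition binding assay against a panel of over 420 kinases (KinomeScan), with compound tested at 10 or 1 μM.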

[5] = molecular target: T3, Serine/threonine-protein kinase Chk1 (Homo sapiens) (UniProt O14757); experiment: Inhibition of CHK1 in human Huh-7 cells at 1 uM by KiNativ Profiling analysis relative to control; assay type: cell-based
T3 sequence (whole entry): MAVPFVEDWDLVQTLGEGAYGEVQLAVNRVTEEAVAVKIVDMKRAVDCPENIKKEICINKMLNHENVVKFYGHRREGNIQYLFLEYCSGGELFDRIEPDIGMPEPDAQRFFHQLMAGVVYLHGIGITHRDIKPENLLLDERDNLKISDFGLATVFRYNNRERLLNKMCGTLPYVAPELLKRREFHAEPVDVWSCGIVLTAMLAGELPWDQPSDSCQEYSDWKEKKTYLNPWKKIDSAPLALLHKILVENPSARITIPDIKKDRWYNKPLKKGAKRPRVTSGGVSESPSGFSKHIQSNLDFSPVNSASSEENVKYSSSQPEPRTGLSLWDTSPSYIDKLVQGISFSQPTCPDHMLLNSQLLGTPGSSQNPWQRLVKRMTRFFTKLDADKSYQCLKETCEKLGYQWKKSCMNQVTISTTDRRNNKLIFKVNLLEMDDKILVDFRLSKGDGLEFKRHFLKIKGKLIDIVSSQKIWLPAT

[6] = molecular target: Cyclin-dependent kinase 5 (Homo sapiens) (UniProt Q00535); experiment: Inhibition of CDK5 K2 labeling site harbouring DLKPQNLLINR in human Huh-7 cells at 10 uM by KiNativ Profiling analysis relative to control; assay type: cell-based
Sequence of Cyclin-dependent kinase 5 (Homo sapiens) (Q00535 whole entry, looked up): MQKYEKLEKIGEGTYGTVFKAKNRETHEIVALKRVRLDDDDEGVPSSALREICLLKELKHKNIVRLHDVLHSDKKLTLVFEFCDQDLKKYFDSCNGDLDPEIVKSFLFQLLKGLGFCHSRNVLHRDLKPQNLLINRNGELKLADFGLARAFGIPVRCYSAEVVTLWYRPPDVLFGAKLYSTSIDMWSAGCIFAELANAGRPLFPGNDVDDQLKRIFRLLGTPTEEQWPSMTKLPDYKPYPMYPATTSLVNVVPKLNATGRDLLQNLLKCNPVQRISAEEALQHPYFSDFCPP

CNc1cc(Oc2cc(C(=O)Nc3cc(N4CCN(C)CC4)cc(C(F)(F)F)c3)ccc2C)ncn1
inhibition [1]: -3.1%

CCN1CCN(Cc2ccc(NC(=O)c3ccc(C)c(/C=C/c4cnc5[nH]ccc5c4OC)c3)cc2C(F)(F)F)CC1
inhibition [2]: 71%
inhibition [3]: 6.4%
inhibition [4]: 67%

CCN1CCN(Cc2ccc(NC(=O)c3ccc(C)c(Oc4ccnc5[nH]ccc45)c3)cc2C(F)(F)F)CC1
inhibition [5]: -0.4%
inhibition [6]: -6.3%
